Consider four compounds from ChEMBL document CHEMBL3414461, “Clerodane type diterpene as a novel antifungal agent from Polyalthia longifolia var. pendula” (Eur J Med Chem, 2015).

In data set [1] the test system is Neurospora crassa. As to the kind of experiment: Antifungal activity against Neurospora crassa NCIM 870 after 24 to 48 hrs by microbroth dilution method. In kind it is functional. The method in brief:
(§1)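 Broth microdilution per CLSI. DMSO stock diluted 1:40 in YPG medium, then two-fold serial dilution across […] range. Inoculum: log-phase yeast cells (~2 × 10^4 cfu/mL) grown in YPG broth, or spores for phytopathogens. Incubated 24–48 h; growth read as absorbance at 600 nm. MIC is the lowest concentration giving >90% growth inhibition versus control; IC50 is the concentration giving 50% inhibition.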
On the technique in general: Broth dilution looks for growth in wells or tubes with falling amounts of substance.

In data set [2] the test system is Cryptococcus neoformans. Nature of the data set: Antifungal activity against Cryptococcus neoformans NCIM 3542 after 24 to 48 hrs by microbroth dilution method. It counts as functional. The method in brief:
as §1

Data set [3] deals with Aspergillus fumigatus. Nature of the data set: Antifungal activity against Aspergillus fumigatus NCIM 902 after 24 to 48 hrs by microbroth dilution method. In kind it is functional. The method, boiled down: as §1
For data set [4], the system named is Nakaseomyces glabratus. As to the kind of experiment: Antifungal activity against Candida glabrata NCIM 3237 after 24 to 48 hrs by microbroth dilution method. It counts as functional. The method, boiled down:
as §1

For data set [5], the system named is Fusarium oxysporum. Nature of the data set: Antifungal activity against Fusarium oxysporum NCIM 1043 after 24 to 48 hrs by microbroth dilution method. It counts as functional. The method in brief:
as §1

In data set [6] the test system is Aspergillus niger. As to the kind of experiment: Antifungal activity against Aspergillus niger NCIM 628 after 24 to 48 hrs by microbroth dilution method. In kind it is functional. The method, boiled down: as §1
Data set [7] deals with Candida albicans. Nature of the data set: Antifungal activity against Candida albicans NCIM 3471 after 24 to 48 hrs by microbroth dilution method. In kind it is functional. The method, boiled down:
as §1

The nature of data set [8]: Cytotoxicity against sheep RBC assessed as haemolytic activity at 1200 uM after 2 hrs by spectrophotometry. It counts as cell-based, Ovis aries, Erythrocyte. Conditions: sheep red blood cells, read-out: Activity. The method in brief: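 Sheep RBCs washed with PBS (pH 7.0), resuspended to a 4% suspension, mixed 1:1 with PBS containing test compound. Incubated 37 °C for 2 h, centrifuged 2000 rpm for 5 min, supernatant absorbance read at 545 nm. PBS set as 0% lysis and 0.1% Triton X-100 as 100%. Percent haemolysis calculated relative to these; triplicates averaged.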

Data set [9] deals with Candida albicans. As to the kind of experiment: Antifungal activity against Candida albicans NCIM 3557 assessed as inhibition of 50% germ tube formation. In kind it is functional.
For data set [10], the system named is Candida albicans. As to the kind of experiment: Antifungal activity against Candida albicans NCIM 3557 after 24 to 48 hrs by microbroth dilution method. In kind it is functional. The method in brief:
as §1

Data set [11] concerns Candida albicans. Nature of the data set: Induction of ROS generation in Candida albicans NCIM 3557 at 50.3 to 201.2 uM after 200 mins by DHR123 staining-based fluorescence assay. In kind it is functional, organism-based. The method, boiled down:
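1×10^6 C. albicans NCIM3557 cells grown in YPG broth with compound at 37 °C for 200 min. Cells washed, then DHR123 added at […] final (from ethanol stock) in PBS for 30 min. Cells washed, resuspended in PBS, and fluorescence read (ex 480/em 525 nm) by epifluorescence microscopy. Untreated cells served as negative control and H2O2-treated cells as positive control.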

Data set [12] relates to Candida albicans. As to the kind of experiment: Induction of ROS generation in Candida albicans NCIM 3557 at 25.2 to 100.6 uM after 60 mins by DCFH-DA staining-based fluorescence assay. In kind it is functional, organism-based.

Broadly, the MIC90 is the lowest concentration that inhibits either 90% of growth or 90% of the strains tested, depending on the study. A high value points to lower susceptibility.

Converted amounts (≈) assume the structure as drawn. The source made the active and inactive calls. The calls are words filed in the database; no cut-off is given here.

As for `CC1=CCC[C@@H]2[C@@](C)(CCC3=CC(=O)OC3OC(=O)OC(C)(C)C)[C@H](C)CC[C@@]12C` (mixture of isomers), the MIC90 in data set [1], in [2], in [3], in data set [4], in [5] and in [6] was greater than 600 µM throughout. Further, the MIC90 in [7] and in data set [10] was greater than 600 µM in each case. For the same compound, in data set [8], the hemolysis at 2 h, 1200 µM was less than 15%. Further, the “Concentration for 50% inhibition of germ tube formation (IC50)” value (shortened to “Concentration for 50% inhibition”) in data set [9] was found to be 153.1 µM.
As for `CC(=O)OC1OC(=O)C=C1CC[C@@]1(C)[C@H](C)CC[C@@]2(C)C(C)=CCC[C@H]12` (mixture of isomers), the MIC90 in data set [1], in data set [2], in data set [3], in data set [4], in data set [5] and in data set [6] was greater than 600 µM in each case. Moreover, the MIC90 in data set [7] and in data set [10] was greater than 600 µM each time. Besides, the hemolysis at 2 h, 1200 µM in [8] was less than 15%. Further, the “Concentration for 50% inhibition” value in [9] stood at 177.8 µM.
For the compound `C[C@@H]1CC[C@]2(C)[C@H](CC[C@@H]3O[C@@]32C)[C@@]1(C)CCC1=CC(=O)O[C@@H]1O`, the MIC90 in [1], in [2], in data set [3], in data set [4], in data set [5] and in [6] was greater than 600 µM each time. Moreover, the MIC90 in data set [7] and in data set [10] was greater than 600 µM each time. Moreover, the hemolysis at 2 h, 1200 µM in data set [8] was less than 15%. Besides, in [9], the “Concentration for 50% inhibition” value came to 191.6 µM.
Turning to `CC1=CCC[C@@H]2[C@@](C)(CCC3=CC(=O)O[C@@H]3O)[C@H](C)CC[C@@]12C`, the MIC90 is 201 µM (≈ 64.1 µg/mL) in [1]; 101 µM (≈ 32 µg/mL) in data set [2]; 805 µM (≈ 256 µg/mL) in [3]; 805 µM (≈ 256 µg/mL) in data set [4]; 805 µM (≈ 256 µg/mL) in data set [5]; 805 µM (≈ 256 µg/mL) in data set [6]. Moreover, the MIC90 in data set [7] came to 805 µM (≈ 256 µg/mL); in data set [10], 50.3 µM (≈ 16 µg/mL). Also, the result in [11] and in [12] was Active. In addition, in data set [8], the hemolysis at 2 h, 1200 µM is less than 15%. For the same compound, in data set [9], the “Concentration for 50% inhibition” value is 25.14 µM.
